Laboratory results taken from ChEMBL document CHEMBL5653631, “A Potent and Selective ULK1 Inhibitor Suppresses Autophagy and Sensitizes Cancer Cells to Nutrient Stress” (iScience, 2018).
Blank lines part the entries; values can stand above or below the molecule they belong to.

How the values were obtained:
[1] = molecular target: Fibroblast growth factor receptor 2 (Homo sapiens) (UniProt P21802); assay: Inhibition of human recombinant FGFR2 at 500 nM in presence of ATP by radiometric assay relative to control
Fibroblast growth factor receptor 2 (Homo sapiens), sequence (P21802 22-821 limits assumed): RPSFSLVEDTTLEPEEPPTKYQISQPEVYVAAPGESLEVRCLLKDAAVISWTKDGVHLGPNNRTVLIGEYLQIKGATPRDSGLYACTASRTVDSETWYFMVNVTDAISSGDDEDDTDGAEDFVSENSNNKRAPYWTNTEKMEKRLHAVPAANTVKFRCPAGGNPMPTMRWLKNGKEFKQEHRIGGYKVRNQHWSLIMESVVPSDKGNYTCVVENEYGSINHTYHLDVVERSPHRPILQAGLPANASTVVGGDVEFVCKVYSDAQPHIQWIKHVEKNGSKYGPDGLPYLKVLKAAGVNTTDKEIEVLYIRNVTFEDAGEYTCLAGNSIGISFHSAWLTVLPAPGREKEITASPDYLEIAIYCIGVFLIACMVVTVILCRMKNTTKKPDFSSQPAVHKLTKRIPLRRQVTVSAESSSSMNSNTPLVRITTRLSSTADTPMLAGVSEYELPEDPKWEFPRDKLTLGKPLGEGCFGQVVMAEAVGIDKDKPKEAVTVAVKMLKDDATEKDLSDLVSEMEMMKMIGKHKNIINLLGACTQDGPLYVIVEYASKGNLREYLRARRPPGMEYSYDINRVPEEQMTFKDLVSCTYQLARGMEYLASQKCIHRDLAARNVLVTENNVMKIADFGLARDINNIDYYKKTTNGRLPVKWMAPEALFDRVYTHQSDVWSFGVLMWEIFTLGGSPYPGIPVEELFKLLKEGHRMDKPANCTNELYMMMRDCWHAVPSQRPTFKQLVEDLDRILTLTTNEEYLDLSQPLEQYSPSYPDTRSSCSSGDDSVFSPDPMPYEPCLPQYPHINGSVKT

[2] = molecular target: T1, Interleukin-1 receptor-associated kinase 4 (Homo sapiens) (UniProt Q9NWZ3); assay: Inhibition of human recombinant IRAK4 at 500 nM in presence of ATP by radiometric assay relative to control
T1 sequence (whole entry): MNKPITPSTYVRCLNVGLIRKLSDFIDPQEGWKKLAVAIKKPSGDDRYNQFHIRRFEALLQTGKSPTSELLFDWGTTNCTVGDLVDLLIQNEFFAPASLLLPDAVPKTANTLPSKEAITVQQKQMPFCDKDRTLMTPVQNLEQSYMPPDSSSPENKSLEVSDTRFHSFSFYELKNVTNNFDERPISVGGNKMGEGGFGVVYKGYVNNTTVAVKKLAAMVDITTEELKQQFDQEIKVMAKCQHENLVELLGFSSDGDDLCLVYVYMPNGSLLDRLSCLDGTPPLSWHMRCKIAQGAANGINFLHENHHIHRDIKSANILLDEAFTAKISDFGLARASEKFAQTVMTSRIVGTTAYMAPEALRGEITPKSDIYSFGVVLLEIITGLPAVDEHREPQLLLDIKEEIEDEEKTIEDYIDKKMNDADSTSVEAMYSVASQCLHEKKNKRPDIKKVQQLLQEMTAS

[3] = molecular target: T2, Serine/threonine-protein kinase 3 (Homo sapiens) (UniProt Q13188); assay: Inhibition of human recombinant MST2 at 500 nM related to control ULK1
T2 sequence (whole entry): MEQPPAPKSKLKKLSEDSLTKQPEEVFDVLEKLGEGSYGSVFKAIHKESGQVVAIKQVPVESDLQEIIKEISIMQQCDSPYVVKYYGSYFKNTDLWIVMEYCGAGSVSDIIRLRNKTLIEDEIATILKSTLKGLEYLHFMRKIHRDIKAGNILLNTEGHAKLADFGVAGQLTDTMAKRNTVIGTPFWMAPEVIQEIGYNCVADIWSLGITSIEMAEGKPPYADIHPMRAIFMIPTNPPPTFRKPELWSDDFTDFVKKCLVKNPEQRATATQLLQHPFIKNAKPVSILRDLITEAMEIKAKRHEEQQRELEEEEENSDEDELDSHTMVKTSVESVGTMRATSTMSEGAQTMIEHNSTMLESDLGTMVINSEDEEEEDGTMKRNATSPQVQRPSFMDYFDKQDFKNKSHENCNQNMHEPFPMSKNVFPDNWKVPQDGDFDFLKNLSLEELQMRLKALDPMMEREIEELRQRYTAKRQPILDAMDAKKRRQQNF

[4] = molecular target: T3, Eukaryotic translation initiation factor 2-alpha kinase 3 (Homo sapiens) (UniProt Q9NZJ5); assay: Inhibition of human recombinant PEK at 15 nM related to control ULK1
T3 sequence (whole entry): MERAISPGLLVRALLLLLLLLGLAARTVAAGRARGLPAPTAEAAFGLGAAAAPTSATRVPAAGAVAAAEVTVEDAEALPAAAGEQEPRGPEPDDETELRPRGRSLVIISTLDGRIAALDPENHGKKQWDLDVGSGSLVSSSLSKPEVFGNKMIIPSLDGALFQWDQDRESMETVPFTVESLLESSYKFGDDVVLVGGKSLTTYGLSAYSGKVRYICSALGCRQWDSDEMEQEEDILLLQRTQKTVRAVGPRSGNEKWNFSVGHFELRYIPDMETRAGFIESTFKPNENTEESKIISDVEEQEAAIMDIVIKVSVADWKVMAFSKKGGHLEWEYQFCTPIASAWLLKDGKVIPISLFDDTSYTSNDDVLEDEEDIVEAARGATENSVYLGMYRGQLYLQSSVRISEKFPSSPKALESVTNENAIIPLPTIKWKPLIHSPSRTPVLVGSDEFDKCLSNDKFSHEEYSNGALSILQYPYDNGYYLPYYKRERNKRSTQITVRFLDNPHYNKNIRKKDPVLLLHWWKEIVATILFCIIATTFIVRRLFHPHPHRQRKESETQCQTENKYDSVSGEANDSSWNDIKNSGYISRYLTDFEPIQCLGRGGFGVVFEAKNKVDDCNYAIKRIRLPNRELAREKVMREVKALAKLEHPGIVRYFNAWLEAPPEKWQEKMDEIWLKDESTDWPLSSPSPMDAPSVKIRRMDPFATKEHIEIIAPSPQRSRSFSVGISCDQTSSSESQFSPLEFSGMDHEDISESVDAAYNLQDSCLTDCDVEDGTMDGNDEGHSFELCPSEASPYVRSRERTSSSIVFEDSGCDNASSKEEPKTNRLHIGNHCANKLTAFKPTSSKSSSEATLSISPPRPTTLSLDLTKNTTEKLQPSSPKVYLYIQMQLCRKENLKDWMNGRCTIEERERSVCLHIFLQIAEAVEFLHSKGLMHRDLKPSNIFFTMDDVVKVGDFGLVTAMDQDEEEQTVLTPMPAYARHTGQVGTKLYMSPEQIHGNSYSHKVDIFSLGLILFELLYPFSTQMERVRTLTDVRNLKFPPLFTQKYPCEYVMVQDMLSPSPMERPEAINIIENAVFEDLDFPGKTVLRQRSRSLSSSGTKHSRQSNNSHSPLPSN

[5] = molecular target: Tyrosine-protein kinase Fer (Homo sapiens) (UniProt P16591); assay: Inhibition of human recombinant FER at 40 nM related to control ULK1
Tyrosine-protein kinase Fer (Homo sapiens), sequence (P16591 whole entry, looked up): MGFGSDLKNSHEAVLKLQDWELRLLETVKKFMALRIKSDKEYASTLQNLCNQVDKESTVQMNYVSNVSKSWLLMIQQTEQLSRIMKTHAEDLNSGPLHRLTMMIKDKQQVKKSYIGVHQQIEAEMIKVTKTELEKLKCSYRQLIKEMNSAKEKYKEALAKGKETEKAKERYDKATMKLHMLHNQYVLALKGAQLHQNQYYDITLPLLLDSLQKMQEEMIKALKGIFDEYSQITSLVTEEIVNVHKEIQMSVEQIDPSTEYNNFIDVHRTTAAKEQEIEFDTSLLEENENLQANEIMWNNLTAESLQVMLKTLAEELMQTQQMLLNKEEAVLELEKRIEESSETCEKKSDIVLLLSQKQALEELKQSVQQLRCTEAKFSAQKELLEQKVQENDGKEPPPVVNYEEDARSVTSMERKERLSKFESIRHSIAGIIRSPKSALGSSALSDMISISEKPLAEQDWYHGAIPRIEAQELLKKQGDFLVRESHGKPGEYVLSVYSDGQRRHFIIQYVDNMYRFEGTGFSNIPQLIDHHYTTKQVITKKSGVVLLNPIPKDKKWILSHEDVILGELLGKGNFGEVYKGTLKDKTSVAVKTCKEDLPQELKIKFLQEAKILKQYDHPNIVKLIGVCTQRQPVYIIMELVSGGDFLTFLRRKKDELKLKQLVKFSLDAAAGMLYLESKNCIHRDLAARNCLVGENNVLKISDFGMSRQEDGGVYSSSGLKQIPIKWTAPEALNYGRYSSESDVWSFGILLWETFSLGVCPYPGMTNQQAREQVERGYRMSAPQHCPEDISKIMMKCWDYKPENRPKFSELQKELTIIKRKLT

[6] = molecular target: T4, Activin receptor type-1B (Homo sapiens) (UniProt P36896); assay: Inhibition of human recombinant ALK4 at 40 nM in presence of ATP by radiometric assay relative to control
T4 sequence (whole entry): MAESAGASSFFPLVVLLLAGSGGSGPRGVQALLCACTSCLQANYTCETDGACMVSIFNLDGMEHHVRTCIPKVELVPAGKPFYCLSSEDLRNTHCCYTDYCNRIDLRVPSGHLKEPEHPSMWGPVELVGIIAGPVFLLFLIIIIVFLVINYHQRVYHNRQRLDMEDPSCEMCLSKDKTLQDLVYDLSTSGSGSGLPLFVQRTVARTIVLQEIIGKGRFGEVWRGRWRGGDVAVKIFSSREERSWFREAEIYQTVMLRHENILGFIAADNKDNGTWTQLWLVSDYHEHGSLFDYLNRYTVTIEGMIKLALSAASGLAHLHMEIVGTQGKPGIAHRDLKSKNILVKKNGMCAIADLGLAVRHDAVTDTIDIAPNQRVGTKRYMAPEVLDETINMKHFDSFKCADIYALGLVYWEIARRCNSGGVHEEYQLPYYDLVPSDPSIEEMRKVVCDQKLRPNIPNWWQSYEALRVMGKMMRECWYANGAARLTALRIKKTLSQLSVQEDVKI
In short: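 Panel of 327 recombinant human kinases, each assayed in vitro by radiometric activity assay in duplicate at a single inhibitor concentration per compound, chosen with reference to its ULK1 inhibition. Activity remaining was expressed as percent of vehicle control, and percent inhibition was calculated as 100 minus percent activity remaining.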

[7] = molecular target: Protein kinase C alpha type (Homo sapiens) (UniProt P17252); assay: Inhibition of human recombinant PKCa at 40 nM in presence of ATP by radiometric assay relative to control

inhibition [1]: 21%
inhibition [2]: 6%
fold change (FC) [3]: 0
Structure (SMILES): CNC(=O)c1ccccc1Oc1nc(Nc2cc(OC)c(OC)c(OC)c2)ncc1Br

fold change (FC) [4]: 0
Structure (SMILES): CC(C)[C@H](NC(=O)c1cc(-c2cnn3cc(-c4ccc(OCCN5CCCCC5)cc4)cnc23)cs1)C(F)(F)F

fold change (FC) [5]: 0
inhibition [6]: 0%
inhibition [7]: 0%
Structure (SMILES): O=C(N[C@@H](C1CC1)C(F)(F)F)c1cc(-c2cnn3cc(-c4ccc(F)cc4)cnc23)cs1
